These results are taken from publication PMC7226180 (Cancer Science, 2020).

One series has as its target CDK3 (Homo sapiens, UniProt Q00526). Put plainly: Enzymatic profiling, LANCE Ultra assay. The series is classed as biochemical. (In general: Time-resolved FRET reads energy transfer from a long-lived donor to a nearby acceptor.)
The subject of a further series is MCF‐7. Nature of the series: cells. In kind it is cell-based. The following applies: Homo sapiens, MCF7, 144 h, read-out: Proliferation inhibition IC50 (mean ± SD).
For a further series, the system named is MCF‐7/ARO. Put plainly: cells. The series is classed as cell-based. The note with it: 144 h, read-out: Proliferation inhibition IC50 (mean ± SD).
For the next series, the system named is T‐47D. Nature of the series: cells. The series is classed as cell-based. The following applies: Homo sapiens, T47D, 144 h, read-out: Proliferation inhibition IC50 (mean ± SD).
Another series concerns ES‐2. Put plainly: cells. The note with it: Homo sapiens, ES-2, 144 h, read-out: Proliferation inhibition IC50 (mean ± SD). In kind it is cell-based.
The subject of a further series is SW620. Put plainly: cells. In kind it is cell-based. The following applies: Homo sapiens, SW-620, 144 h, read-out: Proliferation inhibition IC50 (mean ± SD).
The test system of a further series is A549. Nature of the series: cells. The note with it: Homo sapiens, A549, 144 h, read-out: Proliferation inhibition IC50 (mean ± SD). The series is classed as cell-based.
The subject of the next series is Calu‐3. Put plainly: cells. The note with it: Homo sapiens, Calu-3, 144 h, read-out: Proliferation inhibition IC50 (mean ± SD). In kind it is cell-based.
The test system of another series is LN‐18. Put plainly: cells. The following applies: Homo sapiens, LN-18, 144 h, read-out: Proliferation inhibition IC50 (mean ± SD). In kind it is cell-based.
In a further series the test system is MV‐4‐11. Put plainly: cells. In kind it is cell-based. The note with it: Homo sapiens, MV4-11, 144 h, read-out: Proliferation inhibition IC50 (mean ± SD).
The test system of another series is HepG2. Put plainly: cells. The following applies: Homo sapiens, HepG2, 144 h, read-out: Proliferation inhibition IC50 (mean ± SD). The series is classed as cell-based.
The next series has as its system MCF‐7 xenograft. Put plainly: MCF‐7 s.c. human tumor xenograft. In kind it is in vivo, BALB/c nude mice. The note with it: 50 mg/kg; for TGI: MCF‐7 s.c. xenograft, i.g., QD 21 d; for Mean tumor size: MCF‐7 xenograft, day 20 (vehicle 703 mm^3). For orientation: In xenograft studies the graft and the host belong to different species.
A further series concerns MCF‐7/ARO xenograft. Nature of the series: MCF‐7/ARO s.c. human tumor xenograft, single agents. In kind it is in vivo, BALB/c nude mice. The following applies: MCF‐7/ARO s.c. xenograft, i.g., QD 21 d, 150 mg/kg.
A further series deals with Colo‐205 xenograft. Put plainly: Colo‐205 s.c. human tumor xenograft. The series is classed as in vivo, BALB/c nude mice. The following applies: Colo‐205 s.c. xenograft, i.g., QD 14 d, 50 mg/kg.
In a further series the test system is MV4‐11 xenograft. Nature of the series: MV4‐11 s.c. human tumor xenograft. The series is classed as in vivo, BALB/c nude mice. The following applies: MV4‐11 s.c. xenograft, i.g., QD 20 d, 50 mg/kg.
In another series the test system is U87‐MG xenograft. Put plainly: U87‐MG s.c. human tumor xenograft. The series is classed as in vivo, BALB/c nude mice. The following applies: i.g., QD 18 d, 50 mg/kg.
Series [1] deals with U87‐MG‐Luc human glioblastoma. Nature of the series: U87‐MG‐Luc human glioblastoma orthotopic model. The series is classed as in vivo, female BALB/c nude mice. The note with it: for Median survival time (mean ± SEM): 75 mg/kg (vehicle 30 ± 1 d); for Increase life span: 75 mg/kg, compared with vehicle. The procedure, abridged:
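Female BALB/c nude mice, 6–8 weeks old, received 3 × 10⁵ U87-MG-Luc cells with 20% Matrigel. Cells were injected slowly into a skull hole about 2 mm right of the anterior fontanel and 1 mm ahead of the coronal. On day 8, mice were randomized by bioluminescence and dosed orally once daily. Survival was followed by Kaplan–Meier; life-span increase is relative to vehicle, with P by comparison to vehicle.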

The next series is described as follows: in vivo. On the set-up: species or system female BALB/c nude mice.
Series [2] concerns Rb^Ser780 phosphorylation in MCF‐7 cells. Nature of the series: Western blot of Rb, p‐Rb Ser780 and cyclin D1. The series is classed as cell-based. The following applies: MCF‐7, 24 h; for Rb^Ser780 phosphorylation and total Rb protein levels: dose‐dependent. The procedure, abridged:
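MCF-7 cells were treated with a range of test compound concentrations for 24 h, then lysed in buffer containing phosphatase inhibitors. Lysates were separated, transferred and probed for Rb, p-Rb Ser780 and cyclin D, with β-tubulin or β-actin as loading controls. Bands were detected by HRP luminol chemiluminescence.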

For the next series, the system named is MCF‐7 cells. Put plainly: Senescence assay. In kind it is cell-based. The following applies: MCF‐7, 12‐day exposure, dose‐dependent. The procedure, abridged: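 MCF-7 cells grown at 37°C, 5% CO₂ in DMEM or RPMI-1640 with 10% FBS. Seeded in 6-well plates and exposed to the test compound at the indicated concentrations, or vehicle, for 12 days. Then stained with SA-β-galactosidase staining solution following the kit instructions. Stocks were 10 mmol/L in DMSO.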

For a further series, the system named is breast cancer. The following applies: cited from earlier work.
The test system of series [3] is ER/progesterone receptor+/HER2− advanced breast cancer. The following applies: women, LY2835219 plus anastrozole or letrozole; cited from earlier work.
In series [4] the test system is ER+ metastatic breast cancer. The note with it: patients, cited from earlier work.
The subject of series [5] is recurrent Rb‐positive glioblastoma. The note with it: adult patients, phase II trial; cited from earlier work.
Setting [6] is: female, BALB/c nude, mouse, in vivo, 75 mg/kg.

Read-outs that look alike come from different tables or passages of the source. Marks after values point to notes of the source that are not given here.

CDK3, sequence (Q00526 whole entry): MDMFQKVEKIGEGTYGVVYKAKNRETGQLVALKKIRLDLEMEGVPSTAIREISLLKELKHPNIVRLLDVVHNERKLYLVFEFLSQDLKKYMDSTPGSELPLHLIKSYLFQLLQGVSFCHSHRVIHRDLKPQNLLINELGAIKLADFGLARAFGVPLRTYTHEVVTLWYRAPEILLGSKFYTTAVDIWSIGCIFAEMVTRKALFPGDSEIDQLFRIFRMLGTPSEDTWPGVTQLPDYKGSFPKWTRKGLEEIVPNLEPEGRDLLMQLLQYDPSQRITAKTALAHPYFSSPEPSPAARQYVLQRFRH
CDK3, sequence (P24864 whole entry, further chain): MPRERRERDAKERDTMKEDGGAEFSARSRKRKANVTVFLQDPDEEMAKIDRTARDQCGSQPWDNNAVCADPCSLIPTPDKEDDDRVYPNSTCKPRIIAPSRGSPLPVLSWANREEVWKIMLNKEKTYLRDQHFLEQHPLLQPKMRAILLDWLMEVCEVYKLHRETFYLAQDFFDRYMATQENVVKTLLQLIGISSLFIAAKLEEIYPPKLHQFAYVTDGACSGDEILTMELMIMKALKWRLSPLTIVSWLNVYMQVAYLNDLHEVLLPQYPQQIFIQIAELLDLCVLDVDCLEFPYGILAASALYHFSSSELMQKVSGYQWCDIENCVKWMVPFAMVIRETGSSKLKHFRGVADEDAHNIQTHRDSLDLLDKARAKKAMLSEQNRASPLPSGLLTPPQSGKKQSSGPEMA

As for `CCN1CCN(Cc2ccc(Nc3ncc(F)c(-c4cc(F)c5nc(C)n(C(C)C)c5c4)n3)nc2)CC1` [LY2835219, abemaciclib], the IC50 was 0.482 µM against CDK3; 0.218 ± 0.0087 µM in the series on MCF‐7; 0.327 ± 0.0438 µM with MCF‐7/ARO; 0.672 ± 0.119 µM in the series with T‐47D; 0.0278 ± 0.0103 µM with ES‐2; 0.283 ± 0.0427 µM with SW620. Moreover, the IC50 in the series on A549 was 0.264 ± 0.0284 µM; with Calu‐3, 1.01 ± 0.03 µM; with LN‐18, 0.244 ± 0.003 µM; in the series on MV‐4‐11, 0.0798 ± 0.0353 µM; in the series on HepG2, 0.0823 ± 0.0204 µM. For the same compound, the TGI in the series on MCF‐7 xenograft is 114%; in the series with MCF‐7/ARO xenograft, 67^** %; in the series on Colo‐205 xenograft, 82^** %; in the series with MV4‐11 xenograft, 54^**, # %; in the series on U87‐MG xenograft it was 131^**,## %. The same compound yielded a Mean tumor size in the series with MCF‐7 xenograft of 94 mm^3. In addition, in series [1], the “Median survival time (mean ± SEM)” value was found to be 42 ± 2 days. The compound also displayed an Increase life span in series [1] of 40.00%. Further, in the series “in vivo” (24 hours after the final dose), the “Levels in the plasma and brain compared with SPH3643” value is “markedly lower”. This compound also yielded a Kp at 1.5 h in the series “in vivo” (setting [6]) of 0.26 ± 0.13. In “in vivo” (setting [6]), this compound gave a Kp at 24 h of 0.27 ± 0.08. For the same compound, the “Expression of cyclin D1” value in [2] is listed as “without significantly altering”. Further, the “Rb^Ser780 phosphorylation and total Rb protein levels” value in series [2] was “significant decrease”. Moreover, in the series with MCF‐7 cells, the “Cell senescence (SA‐β‐gal staining)” value was “could induce cell senescence”. For the same compound, the PFS with breast cancer (LY2835219 plus fulvestrant) is given as 16.4 months. Also, the “Objective response rate and PFS” value in [3] is “significantly improved”.
In the case of `N#Cc1ccc(C(c2ccc(C#N)cc2)n2cncn2)cc1` [Letrozole, letrozole], the “Disease‐free survival” value in series [4] (letrozole single‐agent treatment) is listed as 10.2 months.
On to `CC(=O)c1c(C)c2cnc(Nc3ccc(N4CCNCC4)cn3)nc2n(C2CCCC2)c1=O` [Palbociclib, palbociclib], for which the IC50 was 0.374 ± 0.0487 µM in the series on MCF‐7/ARO; 1.12 ± 0.686 µM with T‐47D; 0.0534 ± 0.0013 µM in the series on ES‐2; 0.268 ± 0.0368 µM in the series with SW620; 0.795 ± 0.0345 µM in the series with A549; > 10 µM in the series with Calu‐3. Besides, the IC50 with LN‐18 worked out at 0.113 ± 0.0256 µM; with MV‐4‐11 it was 0.0431 ± 0.0095 µM; in the series with HepG2, 0.0606 ± 0.009 µM. Besides, the TGI was 84% in the series with MCF‐7 xenograft; 67^** % with MCF‐7/ARO xenograft; 93^** % with Colo‐205 xenograft; 68^** % with MV4‐11 xenograft; 96^** % with U87‐MG xenograft. Also, the Mean tumor size in the series on MCF‐7 xenograft is given as 256 mm^3. Besides, the “Median survival time (mean ± SEM)” value in series [1] was 35 ± 10 days. The compound also displayed an Increase life span in series [1] of 16.67%. The “Expression of cyclin D1” value in series [2] is “without significantly altering”. For the same compound, the “Rb^Ser780 phosphorylation and total Rb protein levels” value in [2] was “significant decrease”. Also, the “Cell senescence (SA‐β‐gal staining)” value in the series on MCF‐7 cells was “could induce cell senescence”. For the same compound, the “Disease‐free survival” value in series [4] (palbociclib together with letrozole) is 20.2 months. For the same compound, the “Single‐agent efficacy” value in series [5] was “failed to achieve”.
As for `C[C@]12CC[C@@H]3c4ccc(O)cc4C[C@@H](CCCCCCCCC[S+]([O-])CCCC(F)(F)C(F)(F)F)[C@H]3[C@@H]1CC[C@@H]2O` (stereo partly drawn) [fulvestrant], in the series on breast cancer (fulvestrant alone), the PFS is 9.3 months.
